The results in this text go back to ChEMBL document CHEMBL1142193, “Dual targeting of GyrB and ParE by a novel aminobenzimidazole class of antibacterial compounds” (2007).

Converted amounts (≈) assume the structure as drawn. The source made the active and inactive calls. The rule behind the calls is not given here.

Test [1] deals with Streptococcus pneumoniae. Kind of test: Antibacterial activity against Streptococcus pneumoniae ATCC BAA-255 with GyrB T172A and ParE T172A mutation after 18 to 20 hrs. Format: functional. The gist of the method:
(§1)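 MICs followed CLSI guidelines. Strains were grown overnight at 35°C on solid medium. Inocula were prepared with a Prompt system. Compounds were serially diluted twofold in 100% DMSO at 200x and diluted 1:200 into medium, for a final 0.5% DMSO. Plates were incubated at 35°C for 18 to 20 h and read visually. A twofold MIC variation was taken as assay error.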

For test [2], the system named is Enterococcus faecalis. Kind of test: Antibacterial activity against Enterococcus faecalis ATCC 29212 with ParE T169A mutation after 18 to 20 hrs. The class given is functional. The method, boiled down: as §1
Test [3] has as its system Staphylococcus aureus. Kind of test: Antibacterial activity against Staphylococcus aureus ATCC 29213 with GyrB T173I mutation after 18 to 20 hrs. The class given is functional. The method, boiled down:
as §1

For test [4], the system named is Staphylococcus aureus. Briefly: Antibacterial activity against Staphylococcus aureus ATCC 29213 carrying plasmid expressing GyrB T173N mutant. Format: functional.
Test [5] deals with Staphylococcus aureus. Briefly: Antibacterial activity against Staphylococcus aureus ATCC 29213 with GyrB T173I and GrlB T166A mutation after 18 to 20 hrs. Format: functional. The gist of the method:
as §1

The test system of test [6] is Staphylococcus aureus. Briefly: Inhibition of DNA synthesis in Staphylococcus aureus ATCC 29213 assessed as [3H]thymidine incorporation. The class given is functional. The method, boiled down:
(§2)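 Log-phase cells exposed in duplicate to compound at 5x MIC; labelled-precursor uptake measured over 15 min, stopped with 10% trichloroacetic acid. Incorporation expressed as percent of untreated control (taken as 100%).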
On the technique in general: Dividing cells build labelled thymidine or BrdU into new DNA.

Test [7] deals with Escherichia coli. Briefly: Reduction in steady-state levels of supercoiled pUC18 in Escherichia coli CAG12184 tolC mutant. Format: functional, organism-based. The method, boiled down: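 Cells carrying pUC18 grown at 37°C in caMHB with 100 µg/ml ampicillin to OD600 0.5, then exposed 1 h at 37°C with shaking to a twofold dilution series spanning the MIC. Plasmid isolated, concentrated, run on 1% TBE-agarose alongside supercoiled markers for 16 h, stained with ethidium bromide.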

Test [8] has as its system Streptococcus pneumoniae. Kind of test: Antibacterial activity against Streptococcus pneumoniae ATCC BAA-255 with ParE T172I mutation after 18 to 20 hrs. The class given is functional. The gist of the method: as §1
Test [9] deals with Staphylococcus aureus. Briefly: Antibacterial activity against Staphylococcus aureus ATCC 29213 carrying plasmid expressing GyrB R144I mutant. The class given is functional.
Test [10] has as its system Staphylococcus aureus. Kind of test: Antibacterial activity against novobiocin-resistant Staphylococcus aureus ATCC 29213 with GyrB R144I mutation after 18 to 20 hrs. The class given is functional. The method, boiled down: as §1
Test [11] concerns Staphylococcus aureus. Kind of test: Antibacterial activity against Staphylococcus aureus ATCC 29213 with GyrB R144I mutation without plasmid. The class given is functional.
In test [12] the test system is Haemophilus influenzae. Briefly: Antibacterial activity against novobiocin-resistant Haemophilus influenzae ATCC 51907 with GyrB R140L mutation after 18 to 20 hrs. The class given is functional. The method, boiled down: as §1
For test [13], the system named is Staphylococcus aureus. Kind of test: Antibacterial activity against Staphylococcus aureus ATCC 29213 with GyrB T173N and GrlB T166A mutation after 18 to 20 hrs. The class given is functional. The method, boiled down:
as §1

Test [14] concerns Staphylococcus aureus. Kind of test: Inhibition of RNA synthesis in Staphylococcus aureus ATCC 29213 assessed as [3H]uridine incorporation. Format: functional. The gist of the method:
as §2

In test [15] the test system is Staphylococcus aureus. Kind of test: Inhibition of protein synthesis in Staphylococcus aureus ATCC 29213 assessed as [3H]aminoacid incorporation. Format: functional.
Test [16] has as its system Staphylococcus aureus. Kind of test: Antibacterial activity against Staphylococcus aureus ATCC 29213 carrying plasmid expressing GyrB T173I mutant. Format: functional.
Test [17] has as its system Enterococcus faecalis. Briefly: Antibacterial activity against Enterococcus faecalis ATCC 29212 after 18 to 20 hrs. Format: functional. The gist of the method:
as §1

For test [18], the system named is Staphylococcus aureus. Briefly: Antibacterial activity against Staphylococcus aureus ATCC 29213 with GyrB T173N mutation without plasmid. Format: functional.
The subject of test [19] is Staphylococcus aureus. Briefly: Antibacterial activity against Staphylococcus aureus ATCC 29213 with GyrB T173N mutation after 18 to 20 hrs. Format: functional. The gist of the method: as §1
Test [20] deals with Staphylococcus aureus. Kind of test: Antibacterial activity against Staphylococcus aureus ATCC 29213 with GyrB T173I mutation without plasmid. The class given is functional.
Test [21] concerns Enterococcus faecalis. Kind of test: Antibacterial activity against Enterococcus faecalis ATCC 29212 with GyrB T167I mutation after 18 to 20 hrs. The class given is functional. The gist of the method:
as §1

Test [22] relates to Haemophilus influenzae. Briefly: Antibacterial activity against novobiocin-resistant Haemophilus influenzae ATCC 51907 with GyrB R140H mutation after 18 to 20 hrs. Format: functional. The method, boiled down: as §1
Test [23] deals with Enterococcus faecalis. Kind of test: Antibacterial activity against Enterococcus faecalis ATCC 29212 with GyrB T167I and ParE T169A mutation after 18 to 20 hrs. The class given is functional. The method, boiled down: as §1
Test [24] concerns Haemophilus influenzae. Kind of test: Antibacterial activity against novobiocin-resistant Haemophilus influenzae ATCC 51907 with GyrB R140C mutation after 18 to 20 hrs. Format: functional. The gist of the method:
as §1

In test [25] the test system is Enterococcus faecalis. Kind of test: Antibacterial activity against Enterococcus faecalis ATCC 29212 with GyrB T167A mutation after 18 to 20 hrs. The class given is functional. The method, boiled down:
as §1

Test [26] has as its system Streptococcus pneumoniae. Kind of test: Antibacterial activity against novobiocin-resistant Streptococcus pneumoniae ATCC BAA-255 with GyrB S127L mutation after 18 to 20 hrs. Format: functional. The gist of the method:
as §1

The subject of test [27] is Haemophilus influenzae. Briefly: Antibacterial activity against Haemophilus influenzae ATCC 51907 with GyrB T169I mutation after 18 to 20 hrs. Format: functional. The gist of the method:
as §1

Test [28] relates to Staphylococcus aureus. Briefly: Antibacterial activity against Staphylococcus aureus ATCC 29213 carrying plasmid expressing wild type GyrB. The class given is functional.
Test [29] relates to Enterococcus faecalis. Briefly: Antibacterial activity against Enterococcus faecalis ATCC 29212 with GyrB T167A and ParE T169A mutation after 18 to 20 hrs. The class given is functional. The gist of the method: as §1
The test system of test [30] is Streptococcus pneumoniae. Kind of test: Antibacterial activity against Streptococcus pneumoniae ATCC BAA-255 with ParE T172A mutation after 18 to 20 hrs. The class given is functional. The method, boiled down: as §1
Test [31] deals with Streptococcus pneumoniae. Briefly: Antibacterial activity against Streptococcus pneumoniae ATCC BAA-255 after 18 to 20 hrs. The class given is functional. The gist of the method: as §1
Test [32] has as its system Haemophilus influenzae. Briefly: Antibacterial activity against Haemophilus influenzae ATCC 51907 after 18 to 20 hrs. Format: functional. The gist of the method: as §1
Test [33] has as its system Staphylococcus aureus. Briefly: Antibacterial activity against Staphylococcus aureus ATCC 29213 after 18 to 20 hrs. Format: functional. The gist of the method: as §1
For test [34], the system named is Staphylococcus aureus. Kind of test: Antibacterial activity against Staphylococcus aureus ATCC 29213 without plasmid. The class given is functional.

Turning to `CCNC(=O)Nc1nc2cc(-c3cnc(OC)nc3)c(OC)cc2[nH]1`, the MIC in test [1] is 64 µg/mL (≈ 187 µM); in [2], 8 µg/mL (≈ 23.4 µM); in test [3], 16 µg/mL (≈ 46.7 µM); in test [4], 8 µg/mL (≈ 23.4 µM); in [5] it was over 64 µg/mL; in test [8], 4 µg/mL (≈ 11.7 µM). For the same compound, the MIC in test [9] is 2 µg/mL (≈ 5.84 µM); in [10] it was 4 µg/mL (≈ 11.7 µM); in [11], 2 µg/mL (≈ 5.84 µM); in [12], 4 µg/mL (≈ 11.7 µM); in [13] it was over 64 µg/mL; in [16] it was 8 µg/mL (≈ 23.4 µM). The MIC in [17] was determined as 1 µg/mL (≈ 2.92 µM); in test [18], 8 µg/mL (≈ 23.4 µM); in [19] it was 16 µg/mL (≈ 46.7 µM); in test [20], 8 µg/mL (≈ 23.4 µM); in [21], 1 µg/mL (≈ 2.92 µM); in [22] it was 2 µg/mL (≈ 5.84 µM). Further, the MIC was over 64 µg/mL in test [23]; 2 µg/mL (≈ 5.84 µM) in test [24]; 0.5 µg/mL (≈ 1.46 µM) in [25]; 0.5 µg/mL (≈ 1.46 µM) in test [26]; over 64 µg/mL in [27]; 2 µg/mL (≈ 5.84 µM) in test [28]. Also, the MIC is over 64 µg/mL in test [29]; 8 µg/mL (≈ 23.4 µM) in [30]; 0.5 µg/mL (≈ 1.46 µM) in [31]; 4 µg/mL (≈ 11.7 µM) in test [32]; 2 µg/mL (≈ 5.84 µM) in test [33]; 2 µg/mL (≈ 5.84 µM) in [34]. Moreover, the Inhibition in test [6] is on record as 80%; in test [14], 20%; in test [15], 20%. In addition, the Activity result in test [7] is “Dose-dependent effect”.

In the case of `CO[C@H]1/C=C/O[C@@]2(C)Oc3c(C)c(O)c4c(O)c(c(/C=N/N5CCN(C)CC5)c(O)c4c3C2=O)NC(=O)/C(C)=C\C=C\[C@H](C)[C@H](O)[C@@H](C)[C@@H](O)[C@@H](C)[C@H](OC(C)=O)[C@@H]1C`, the result in [14] and in test [15] was Active.

As a reminder, the Inhibition is the change of the read-out against control, counted positive when it falls.
